Reference: ChEMBL document CHEMBL4368909, “Identification of Dihydrofuro[3,4- d]pyrimidine Derivatives as Novel HIV-1 Non-Nucleoside Reverse Transcriptase Inhibitors with Promising Antiviral Activities and Desirable Physicochemical Properties” (J Med Chem, 2019)
In brackets after ≈: the same amount, converted by molar mass.

What was measured:
[1] = Sub-acute toxicity in Kunming mouse assessed as effect on lungs at 50 mg/kg/day, po administered for 2 weeks by hematoxylin and eosin staining-based assay; type: organism-based; conditions: in vivo, 336 h
Outline: (§1)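 Mice were dosed orally at 50 mg/kg/day for 2 weeks and observed for behavioural abnormalities during treatment. Organs were then examined by hematoxylin–eosin staining.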

[2] = system: Human immunodeficiency virus 1; assay: Resistance factor, ratio of EC50 for HIV1 harboring reverse transcriptase K103N mutant to EC50 for wild type HIV1; type: functional
Outline: (§2)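 The resistance factor is the EC50 against the mutant strain divided by the EC50 against wild-type HIV-1. Both were measured in MT-4 cells by MTT read-out of protection from virus-induced cytopathicity.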

[3] = molecular target: Cytochrome P450 2C9 (Homo sapiens, UniProt P11712); assay: Inhibition of CYP2C9 in human liver microsomes using diclofenac as substrate after 10 mins in presence of NADPH; type: ADME
[4] = Acute toxicity in Kunming mouse assessed as mortality at 800 mg/kg, po measured after 2 weeks; type: organism-based; conditions: in vivo, 336 h
Outline: (§3)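 Kunming mice received a single intragastric dose of 800 mg/kg. Deaths and behaviour were observed over 2 weeks and compared with a control group.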

[5] = molecular target: Voltage-gated inwardly rectifying potassium channel KCNH2 (Homo sapiens, UniProt Q12809); assay: Inhibition of human ERG expressed in HEK293 cells at -80 mV holding potential by manual patch clamp assay
[6] = system: Human immunodeficiency virus 1; assay: Antiviral activity against wild type HIV1 3B infected in human MT4 cells assessed as reduction in virus-induced cytopathic effect after 5 days by MTT assay; type: functional, organism-based; conditions: Human immunodeficiency virus 1, 3B, MT4, 120 h
[7] = molecular target: Cytochrome P450 3A4 (Homo sapiens, UniProt P08684); assay: Inhibition of CYP3A4 in human liver microsomes using midazolam as substrate after 10 mins in presence of NADPH; type: ADME
[8] = AUCt in Wistar rat at 20 mg/kg, po by LC-MS/MS analysis; type: ADME, organism-based; conditions: in vivo
Outline: (§4)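 Male/unspecified Wistar rats given one dose, 2 mg/kg intravenously or 20 mg/kg orally; plasma concentration–time profiles followed; PK parameters reported as mean ± SD, n = 5.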

[9] = AUC (0 to infinity) in Wistar rat at 2 mg/kg, iv by LC-MS/MS analysis; type: ADME, organism-based; parameters: dose 2 mg/kg, time infinity, route intravenous; conditions: in vivo; outline: as §4
[10] = Sub-acute toxicity in Kunming mouse assessed as behavior abnormalities at 50 mg/kg/day, po administered for 2 weeks by hematoxylin and eosin staining-based assay; type: organism-based; conditions: in vivo, 336 h; outline: as §1
[11] = Protein binding in rat plasma at 2 uM after 5 hrs by LC/MS analysis; type: ADME, cell-free; conditions: read-out: PPB (converted)
[12] = molecular target: T1, Cytochrome P450 1A2 (Homo sapiens, UniProt P05177); assay: Inhibition of CYP1A2 in human liver microsomes using phenacetin as substrate after 10 mins in presence of NADPH; type: ADME
T1 sequence (P05177 whole entry): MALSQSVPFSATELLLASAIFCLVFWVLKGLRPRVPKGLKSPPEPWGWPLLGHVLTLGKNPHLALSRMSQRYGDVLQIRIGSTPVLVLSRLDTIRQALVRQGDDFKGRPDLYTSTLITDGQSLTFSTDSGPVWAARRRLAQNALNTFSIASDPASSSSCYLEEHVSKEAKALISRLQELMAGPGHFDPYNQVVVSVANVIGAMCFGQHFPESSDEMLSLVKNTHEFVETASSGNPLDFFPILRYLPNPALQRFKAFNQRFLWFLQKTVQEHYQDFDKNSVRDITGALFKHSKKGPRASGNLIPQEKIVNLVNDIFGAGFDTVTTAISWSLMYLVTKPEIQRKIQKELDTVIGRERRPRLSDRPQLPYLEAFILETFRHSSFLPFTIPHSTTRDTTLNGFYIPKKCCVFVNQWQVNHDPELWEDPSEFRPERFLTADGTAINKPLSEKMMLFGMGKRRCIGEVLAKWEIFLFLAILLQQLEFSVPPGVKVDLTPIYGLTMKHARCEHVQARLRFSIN

[13] = Aqueous solubility of the compound at pH at 7.4 by HPLC analysis; type: physicochemical; conditions: buffer, pH 7.4
Outline: (§5)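 Aqueous solubility read by HPLC in buffer at pH 2.0, 7.0 or 7.4.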

[14] = system: Human immunodeficiency virus 1; assay: Antiviral activity against HIV1 harboring reverse transcriptase L100I mutant infected in human MT4 cells assessed as reduction in virus-induced cytopathic effect after 5 days by MTT assay; type: functional, organism-based; conditions: Human immunodeficiency virus 1, MT4, 120 h
[15] = system: Human immunodeficiency virus 1; assay: Resistance factor, ratio of EC50 for HIV1 harboring reverse transcriptase Y188L mutant to EC50 for wild type HIV1; type: functional; outline: as §2
[16] = Cmax in Wistar rat at 2 mg/kg, iv by LC-MS/MS analysis; type: ADME, organism-based; parameters: dose 2 mg/kg, route intravenous; conditions: in vivo; outline: as §4
[17] = system: MT4; assay: Cytotoxicity against human MT4 cells after 5 days by MTT assay; type: cell-based; conditions: mt4, 120 h
[18] = Sub-acute toxicity in Kunming mouse assessed as effect on liver at 50 mg/kg/day, po administered for 2 weeks by hematoxylin and eosin staining-based assay; type: organism-based; conditions: in vivo, 336 h; outline: as §1
[19] = AUC (0 to infinity) in Wistar rat at 20 mg/kg, po by LC-MS/MS analysis; type: ADME, organism-based; parameters: dose 20 mg/kg, route oral, time infinity; conditions: in vivo; outline: as §4
[20] = Oral bioavailability in Wistar rat at 20 mg/kg by LC-MS/MS analysis; type: ADME, organism-based; conditions: in vivo; outline: as §4
[21] = Acute toxicity in Kunming mouse assessed as behavior abnormalities at 800 mg/kg, po measured after 2 weeks; type: organism-based; conditions: in vivo, 336 h; outline: as §3
[22] = Protein binding in human plasma assessed as recovery rate at 2 uM after 5 hrs by LC/MS analysis; type: ADME, cell-free
[23] = molecular target: Cytochrome P450 2C19 (Homo sapiens, UniProt P33261); assay: Inhibition of CYP2C19 in human liver microsomes using S-mephenytoin as substrate after 10 mins in presence of NADPH; type: ADME
[24] = Sub-acute toxicity in Kunming mouse assessed as effect on kidneys at 50 mg/kg/day, po administered for 2 weeks by hematoxylin and eosin staining-based assay; type: organism-based; conditions: in vivo, 336 h; outline: as §1
[25] = system: Human immunodeficiency virus 1; assay: Resistance factor, ratio of EC50 for HIV1 harboring reverse transcriptase Y181C mutant to EC50 for wild type HIV1; type: functional; outline: as §2
[26] = Tmax in Wistar rat at 20 mg/kg, po by LC-MS/MS analysis; type: ADME, organism-based; conditions: in vivo; outline: as §4
[27] = Protein binding in human plasma at 2 uM after 5 hrs by LC/MS analysis; type: ADME, cell-free; conditions: read-out: PPB (converted)
[28] = Aqueous solubility of the compound in FASSIF by HPLC analysis; type: physicochemical; conditions: simulated gi fluid
Outline: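 Solubility read by HPLC in fasted state simulated intestinal fluid (FaSSIF).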

[29] = Half life in Wistar rat at 20 mg/kg, po by LC-MS/MS analysis; type: ADME, organism-based; conditions: in vivo; outline: as §4
[30] = system: Human immunodeficiency virus 1; assay: Antiviral activity against HIV1 harboring reverse transcriptase Y181C mutant infected in human MT4 cells assessed as reduction in virus-induced cytopathic effect after 5 days by MTT assay; type: functional, organism-based; conditions: Human immunodeficiency virus 1, MT4, 120 h
[31] = Clearance in Wistar rat at 2 mg/kg, iv by LC-MS/MS analysis; type: ADME, organism-based; conditions: in vivo; outline: as §4
[32] = Tmax in Wistar rat at 2 mg/kg, iv by LC-MS/MS analysis; type: ADME, organism-based; conditions: in vivo; outline: as §4
[33] = Aqueous solubility of the compound at pH at 7 by HPLC analysis; type: physicochemical; conditions: buffer, pH 7; outline: as §5

Sequence of Cytochrome P450 2C19 (P33261 whole entry): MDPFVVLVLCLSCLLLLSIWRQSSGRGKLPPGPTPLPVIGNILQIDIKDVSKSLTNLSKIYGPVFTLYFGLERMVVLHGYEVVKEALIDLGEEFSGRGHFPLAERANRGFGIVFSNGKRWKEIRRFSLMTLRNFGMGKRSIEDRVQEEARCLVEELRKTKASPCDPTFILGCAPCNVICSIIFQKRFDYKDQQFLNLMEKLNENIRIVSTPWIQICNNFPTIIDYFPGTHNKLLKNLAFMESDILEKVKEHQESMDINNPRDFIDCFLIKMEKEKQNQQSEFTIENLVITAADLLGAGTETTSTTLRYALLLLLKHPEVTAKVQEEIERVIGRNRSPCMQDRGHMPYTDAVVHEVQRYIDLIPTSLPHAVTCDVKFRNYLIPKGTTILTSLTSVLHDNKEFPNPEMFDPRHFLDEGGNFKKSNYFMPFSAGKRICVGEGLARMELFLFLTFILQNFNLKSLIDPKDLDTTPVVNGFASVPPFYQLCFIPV
Sequence of Cytochrome P450 2C9 (P11712 whole entry): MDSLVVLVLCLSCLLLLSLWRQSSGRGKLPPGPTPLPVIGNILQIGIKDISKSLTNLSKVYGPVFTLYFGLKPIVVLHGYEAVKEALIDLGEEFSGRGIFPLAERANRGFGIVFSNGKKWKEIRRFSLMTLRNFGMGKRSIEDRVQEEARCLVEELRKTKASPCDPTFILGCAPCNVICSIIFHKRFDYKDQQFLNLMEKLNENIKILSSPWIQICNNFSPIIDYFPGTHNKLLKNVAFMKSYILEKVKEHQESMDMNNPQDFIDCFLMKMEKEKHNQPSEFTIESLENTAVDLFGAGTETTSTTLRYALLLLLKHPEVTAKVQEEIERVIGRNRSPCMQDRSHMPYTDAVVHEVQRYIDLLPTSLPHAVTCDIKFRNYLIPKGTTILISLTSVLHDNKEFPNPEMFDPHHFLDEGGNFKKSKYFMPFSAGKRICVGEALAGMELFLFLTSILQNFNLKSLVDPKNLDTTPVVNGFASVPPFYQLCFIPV
Sequence of Voltage-gated inwardly rectifying potassium channel KCNH2 (Q12809 whole entry): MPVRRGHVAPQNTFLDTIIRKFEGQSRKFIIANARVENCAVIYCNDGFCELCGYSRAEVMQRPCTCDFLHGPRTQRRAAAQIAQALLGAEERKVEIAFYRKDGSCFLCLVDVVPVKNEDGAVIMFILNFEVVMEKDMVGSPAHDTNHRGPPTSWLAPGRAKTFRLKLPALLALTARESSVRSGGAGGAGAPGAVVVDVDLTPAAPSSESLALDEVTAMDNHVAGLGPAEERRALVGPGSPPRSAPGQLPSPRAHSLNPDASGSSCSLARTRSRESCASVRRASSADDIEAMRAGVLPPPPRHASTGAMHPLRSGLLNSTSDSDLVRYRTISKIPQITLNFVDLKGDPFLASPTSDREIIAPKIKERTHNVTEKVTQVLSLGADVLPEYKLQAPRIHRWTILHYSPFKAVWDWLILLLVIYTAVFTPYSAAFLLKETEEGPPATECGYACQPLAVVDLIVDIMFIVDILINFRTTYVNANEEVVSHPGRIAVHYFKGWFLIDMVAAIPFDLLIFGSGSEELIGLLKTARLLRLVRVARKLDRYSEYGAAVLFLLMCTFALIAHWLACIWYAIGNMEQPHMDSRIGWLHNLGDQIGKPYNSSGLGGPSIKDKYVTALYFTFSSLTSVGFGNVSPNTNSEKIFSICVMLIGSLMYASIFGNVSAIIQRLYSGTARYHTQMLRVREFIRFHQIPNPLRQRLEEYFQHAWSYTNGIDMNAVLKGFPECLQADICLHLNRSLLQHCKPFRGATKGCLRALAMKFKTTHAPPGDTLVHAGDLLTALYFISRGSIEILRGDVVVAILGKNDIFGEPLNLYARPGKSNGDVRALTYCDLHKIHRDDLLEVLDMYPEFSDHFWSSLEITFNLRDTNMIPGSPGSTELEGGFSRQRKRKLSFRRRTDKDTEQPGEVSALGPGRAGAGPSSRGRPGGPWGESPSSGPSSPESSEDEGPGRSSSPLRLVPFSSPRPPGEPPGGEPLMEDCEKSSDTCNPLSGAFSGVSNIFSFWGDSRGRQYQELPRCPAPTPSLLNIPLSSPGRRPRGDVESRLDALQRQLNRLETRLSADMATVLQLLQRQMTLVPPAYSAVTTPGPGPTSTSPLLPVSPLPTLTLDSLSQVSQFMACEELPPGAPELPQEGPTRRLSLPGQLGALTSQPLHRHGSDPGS
Sequence of Cytochrome P450 3A4 (P08684 whole entry): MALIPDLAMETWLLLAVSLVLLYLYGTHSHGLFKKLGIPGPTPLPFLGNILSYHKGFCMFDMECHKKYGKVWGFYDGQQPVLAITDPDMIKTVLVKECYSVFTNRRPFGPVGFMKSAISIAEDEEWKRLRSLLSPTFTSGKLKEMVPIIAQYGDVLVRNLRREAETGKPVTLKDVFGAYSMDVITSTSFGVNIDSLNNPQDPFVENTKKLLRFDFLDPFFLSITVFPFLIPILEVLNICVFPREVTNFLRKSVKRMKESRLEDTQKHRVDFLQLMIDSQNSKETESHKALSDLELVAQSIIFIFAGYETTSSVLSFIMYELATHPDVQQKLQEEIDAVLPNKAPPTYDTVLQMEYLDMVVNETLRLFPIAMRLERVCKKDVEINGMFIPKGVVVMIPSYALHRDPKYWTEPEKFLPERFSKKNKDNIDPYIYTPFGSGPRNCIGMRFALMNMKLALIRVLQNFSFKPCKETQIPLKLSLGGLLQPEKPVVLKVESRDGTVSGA

SMILES: Cc1cc(C#N)cc(C)c1Oc1nc(NC2CCN(Cc3ccc(C(N)=O)cc3)CC2)nc2c1COC2
- Activity [1]: Non-Toxic
- Ratio EC50 [2]: 0.6
- IC50 [3]: 46600 nM
- Activity [4]: Non-Toxic
- IC50 [5]: 830 nM
- EC50 [6]: 1.6 nM
- IC50 [7]: > 50000 nM
- AUC(0-t) [8]: 1550 ng·h/mL
- AUC(0-inf) [9]: 543 ng·h/mL
- Activity [10]: Non-Toxic
- fraction unbound at 5 h, 2 µM [11]: 0.082
- IC50 [12]: > 50000 nM
- solubility [13]: 6.59 µg/mL (≈ 13.2 µM)
- EC50 [14]: 2.4 nM
- Ratio EC50 [15]: 5.3
- Cmax [16]: 460 ng/mL
- CC50 [17]: > 250000 nM
- Activity [18]: Non-Toxic
- AUC(0-inf) [19]: 1660 ng·h/mL
- F [20]: 30.96%
- Activity [21]: Non-Toxic
- Drug recovery [22]: 86.3%
- IC50 [23]: > 50000 nM
- Activity [24]: Non-Toxic
- Ratio EC50 [25]: 2.8
- Tmax [26]: 1.33 h
- fraction unbound at 5 h, 2 µM [27]: 0.07
- solubility [28]: 32.5 µg/mL (≈ 65.2 µM)
- half-life [29]: 11.1 h
- EC50 [30]: 4.4 nM
- clearance [31]: 61.5 mL/min/kg
- Tmax [32]: 1.98 min
- solubility [33]: 13.3 µg/mL (≈ 26.7 µM)
